Calls of active or inactive are those of the source.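 How the source made its calls: active means current rise at least 3 SD above the untreated control mean in each of two repeat wells; inactive means the rest.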

Sequence of Potassium voltage-gated channel subfamily KQT member 1 (Homo sapiens) (P51787 whole entry, looked up): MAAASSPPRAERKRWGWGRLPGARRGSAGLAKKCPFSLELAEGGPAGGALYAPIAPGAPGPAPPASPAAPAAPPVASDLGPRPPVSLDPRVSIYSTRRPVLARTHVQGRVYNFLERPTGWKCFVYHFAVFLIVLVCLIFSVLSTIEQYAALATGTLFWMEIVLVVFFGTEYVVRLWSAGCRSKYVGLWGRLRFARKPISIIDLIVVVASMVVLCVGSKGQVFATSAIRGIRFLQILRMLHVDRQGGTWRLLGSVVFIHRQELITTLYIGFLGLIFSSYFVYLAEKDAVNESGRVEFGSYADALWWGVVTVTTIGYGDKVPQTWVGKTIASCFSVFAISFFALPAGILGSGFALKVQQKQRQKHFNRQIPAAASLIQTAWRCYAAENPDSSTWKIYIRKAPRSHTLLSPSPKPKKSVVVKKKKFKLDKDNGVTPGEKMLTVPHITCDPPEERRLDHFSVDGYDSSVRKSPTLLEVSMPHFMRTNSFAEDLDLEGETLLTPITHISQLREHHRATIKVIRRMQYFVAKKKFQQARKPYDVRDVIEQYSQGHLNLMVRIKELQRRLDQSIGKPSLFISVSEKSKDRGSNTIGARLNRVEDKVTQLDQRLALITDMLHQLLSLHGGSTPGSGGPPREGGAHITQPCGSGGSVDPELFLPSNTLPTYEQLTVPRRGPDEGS

This assay deals with Potassium voltage-gated channel subfamily KQT member 1 (Homo sapiens) (UniProt P51787). Kind of assay: KCNQ1 channel current potentiators, confirmation, orthogonal assay for KCNQ1 potentiator project, IonWorks patch clamp, KCNQ1-CHO cells (AID 493184). As to conditions: automated patch clamp current, at 10 µM. In outline:
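Probe or stimulus: depolarizing pulse to +40 mV from -90 mV; Material: CHO cells carrying KCNQ1; Compound: one dose, 10 µM final; Signal: automated voltage clamp, amphotericin B perforated patch; Read-out basis: percent current increase versus pre-compound level; Buffer or medium: pH 7.4 external bath; Replication: duplicates.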
A general note: In patch-clamp work, channel activity is measured electrically.
For `CCOC(=O)CSc1nc2ccccc2c(=O)n1-c1ccc(C)cn1`, the outcome was inactive.

Consider `S=c1[nH]cnc2scc(-c3ccc(Cl)cc3)c12`, for which the result was inactive.

In the case of `CCOC(=O)c1c(-c2ccccc2)csc1NC(=S)NC`, the outcome was inactive.

Source of the values: PubChem BioAssay.
